Screens (PubChem BioAssay)
Sampled rows, rich in hits. Any-hit rate of the full collection: about 2.9%.
NR1D1 modulator – modulators of Rev-erb alpha DNA binding, primary screen, biochemical, FITC-DNA, fluorescence polarization, uHTS. Rev-erbα–FITC-DNA binding, 90 min. activity, % at 10 µM. hit rate 0.79% among 370,000. AID 1259318, 2017;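 active means activity above about 14%, limit read from the data; passing the limit was not always enough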
Target sequence (P20393 whole entry, looked up): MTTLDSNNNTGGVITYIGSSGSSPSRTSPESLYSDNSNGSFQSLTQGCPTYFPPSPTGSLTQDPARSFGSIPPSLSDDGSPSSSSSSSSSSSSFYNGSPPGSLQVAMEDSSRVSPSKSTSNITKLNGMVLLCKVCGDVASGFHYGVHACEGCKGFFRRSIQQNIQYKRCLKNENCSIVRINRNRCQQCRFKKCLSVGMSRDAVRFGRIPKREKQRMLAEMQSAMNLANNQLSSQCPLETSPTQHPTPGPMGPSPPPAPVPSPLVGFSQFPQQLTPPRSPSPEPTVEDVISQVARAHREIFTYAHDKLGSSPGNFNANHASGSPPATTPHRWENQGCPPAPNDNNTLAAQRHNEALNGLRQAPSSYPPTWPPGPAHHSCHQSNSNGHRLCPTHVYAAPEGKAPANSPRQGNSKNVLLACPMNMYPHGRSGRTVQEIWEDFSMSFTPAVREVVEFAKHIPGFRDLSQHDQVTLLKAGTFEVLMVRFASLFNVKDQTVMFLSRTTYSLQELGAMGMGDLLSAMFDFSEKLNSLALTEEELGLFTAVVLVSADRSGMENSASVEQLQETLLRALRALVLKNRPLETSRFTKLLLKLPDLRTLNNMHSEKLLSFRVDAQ
TAG inh – inhibitors of triacylglycerol accumulation, primary screen, cell-based, uHTS, fluorescence, H9c2; inhibition, % at 12.5 µM; hit rate 0.66% among 230,000; H9c2 cells, Nile Red lipid (TAG) fluorescence; cells loaded with 200 µM oleic acid;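 active means pattern-corrected inhibition of lipid staining of at least 50% with the nuclear-stain viability signal not falling by more than 50%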
hiPSC survival – enhancers of single-cell hiPSC survival, primary screen, ATPlite luminescence; 100% = ROCK inhibitor wells, 0% = DMSO; survival enhancement, % at 20 µM; hit rate 0.044% among 360,000; AID 602274, 2012; in the data active means survival enhancement above about 18%;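 further: cells exposed to compounds for 16 hours before the ATP read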
PG9 Ab binder – binders of HIV-1 gp120 antibody PG9, primary screen, biochemical, TR-FRET; AID 624416, 2012; hit rate 0.43% among 360,000; inhibition, % at 6.7 µM; HIV-1 gp120 / PG9 antibody interaction; TR-FRET gp120-PG9 antibody binding; in the data active means inhibition above about 8.5%
T cruzi inh – inhibitors of intracellular T. cruzi growth, primary screen, luminescence, NIH3T3 host cells. T. cruzi beta-gal in NIH3T3, 90 h. inhibition, % (concentration not given with the values). hit rate 1.4% among 300,000. AID 1885, 2009;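 active means mean inhibition across valid replicates above about 55%, limit read from the data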;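 further: signal also drops with host cell toxicity which is not excluded here; higher percent means less beta-gal luminescence so fewer parasites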
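compound dosing = single 50 nL compound addition per well in DMSO | material = NIH/3T3 host cells with β-galactosidase reporter T. cruzi | input = 5,000 host fibroblasts per well | timing = ≥90 h infection period, 3 h prior cell attachment | read-out basis = percent inhibition of parasite-derived β-gal signal | detection = GalScreen β-gal luminescence, detergent lysis, 60 min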
beta cell repl – inducers of MIN6 beta-cell proliferation, primary screen, ATP luminescence, uHTS | MIN6 cells proliferation, ATPlite luminescence, 48 h; cells starved in 0.2% serum; 100% = growth in 10% serum | hit rate 0.29% among 330,000 | AID 2380, 2010 | proliferation, % at 10 µM;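 active means compounds whose signal lies at least 3.5 SD above the mean of all wells on their plate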
H9c2 TAG conf – triacylglycerol accumulation inhibitors, retest, confirmation, cell-based, single concentration, Nile Red fluorescence, H9c2; shares compounds with TAG inh; H9c2 lipid accumulation; cells loaded with 200 µM oleic acid; inhibition, % at 12.5 µM; hit rate 71% among 990; AID 651629, 2012;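 active means mean inhibition across replicates of 40% or more; inactive means mean inhibition below 40%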
Of the large screens only hits and unclear results are named; the others gave an inactive call (follow-up assays come after a bar, where shown).

CC1(C)CCCN(Cc2c(O)ccc3c(=O)c(-c4nc5ccccc5s4)c(N)oc23)C1	TAG inh 55 | H9c2 TAG conf 68
CN1CCN(C(=O)/C(=C\c2cccnc2)NC(=O)c2cccc(Br)c2)CC1	none (no result: TAG inh)
CCOc1ccc(NC(=O)c2ccc(NC(=O)CSc3nc4ccccc4c(=O)[nH]3)cc2)cc1	TAG inh 61 | H9c2 TAG conf 63
CCCCCc1cc(=O)oc2c(C(CCN(CC)CC)c3cc(OC)c(OC)c(OC)c3)c(OC)cc(OC)c12 (stereo unspecified)	TAG inh 114 | H9c2 TAG conf 97
C[C@H]1CN([C@@H](C)CO)C(=O)Cc2cc(NC(=O)CCC(F)(F)F)ccc2O[C@H]1CN(C)S(=O)(=O)c1ccc(Cl)cc1	TAG inh 64 (no result: T cruzi inh) | H9c2 TAG conf 69
COC(=O)CNC(c1ccccc1)c1cc(Br)ccc1NC(=O)CNC(=O)OCc1ccccc1 (stereo unspecified)	none (no result: NR1D1 modulator, TAG inh, PG9 Ab binder)
COc1ccc(C2CC(c3ccc(Br)cc3)Nc3nc(N)nn32)cc1 (stereo unspecified)	none
CNC(=O)c1c(C)nn(-c2ccc(F)c(Cl)c2)c1-c1cc(C)on1	none
Cc1ccc(/C=C/C(=O)OCC(=O)Nc2ccc3[nH]c(=O)[nH]c3c2)o1	none
Cc1nn(-c2cccc(Cl)c2)c2nc(-c3ccncc3)cc(C(=O)N3CCOCC3)c12	TAG inh 53 | H9c2 TAG conf 53
CC(C)n1cc(/C=C2/NC(=O)N(c3cccc(Cl)c3)C2=O)c2ccccc21	TAG inh 55 | H9c2 TAG conf inactive
COc1ccc(CNC(=O)C2CCN(c3nc(-c4ccccc4)nc4c3CCC4)CC2)cc1	TAG inh 52 | H9c2 TAG conf 41
COC(=O)c1ccc(-n2c(C)cc(C(=O)CSc3cccc[n+]3[O-])c2C)cc1	none
CCN1C(=O)[C@H]2[C@@H](c3ccc(-c4ccccc4)c(OC)c3)N[C@@](CC(C)C)(C(=O)OC)[C@H]2C1=O	TAG inh 57 (no result: T cruzi inh) | H9c2 TAG conf 40
CCCCCc1cc(=O)oc2c(C(CCN3CCN(c4ccccc4)CC3)c3ccc(N(C)C)cc3)c(OC)cc(OC)c12 (stereo unspecified)	TAG inh 73 | H9c2 TAG conf 63
CC(=O)C(C)Sc1nnc(-c2ccccc2F)n1C1CC1 (stereo unspecified)	none (no result: TAG inh)
COc1ccc(C2CC(c3ccccc3)=NN2C(=O)COC(=O)c2cccc(S(=O)(=O)N(C)C)c2)cc1 (stereo unspecified)	none (no result: TAG inh)
COCCOC(=O)c1c(C)oc2ccc(OCc3cc(C(=O)OC)oc3C)cc12	none (no result: TAG inh)
CCOc1ccc2nc(NC(=O)CN3CCC(n4nnc5cc(F)ccc54)CC3)sc2c1	TAG inh 58 | H9c2 TAG conf 43
COc1cccc(COCCN2CCN(S(=O)(=O)c3ccc(C)cc3)CCC2=O)c1	none
CN1CC2(C)CN(C(c3ccccc3)c3ccccc3)CC(C)(C1)C2O (stereo unspecified)	none (no result: TAG inh, T cruzi inh)
COc1cccc(C2c3c(C)nn(-c4ccc([N+](=O)[O-])cc4)c3N=C3C(=O)Nc4ccccc4N32)c1 (stereo unspecified)	TAG inh 76, T cruzi inh 63 | H9c2 TAG conf 81
CCN(C(=O)COC(=O)c1ccc([N+](=O)[O-])o1)c1cccc2ccccc12	TAG inh 69 (no result: T cruzi inh) | H9c2 TAG conf 88
C[C@H](O)[C@@H]1CN2CCc3c([nH]c4ccc(-c5ccc6c(c5)OCO6)cc34)[C@@H]2C[C@@H]1N(C)C(=O)Nc1cc(Cl)cc(Cl)c1	TAG inh 70 (no result: T cruzi inh, beta cell repl) | H9c2 TAG conf 89
Cc1ccc2oc(=O)n(CCCOc3ccccc3)c2c1	none
CC(=O)NC(c1cccc([N+](=O)[O-])c1)c1ccc2cccnc2c1O (stereo unspecified)	none (no result: TAG inh)
Cc1cccc(-c2ccc3[nH]c4c(c3c2)CCN2C[C@@H]([C@H](C)O)[C@@H](N(C)C(=O)Nc3ccc(F)cc3)C[C@@H]42)c1	TAG inh 50 (no result: T cruzi inh, beta cell repl) | H9c2 TAG conf 48
O=C(Nc1cccc2ncccc12)c1ccc(Cl)cc1	TAG inh 71 | H9c2 TAG conf 75
CCN(CC)CCNC(=O)c1ccccc1N	none (no result: TAG inh)
CCCCCC(=C/c1ccccc1)/C=N/Nc1ccc(S(=O)(=O)N2CCOCC2)cc1[N+](=O)[O-]	TAG inh 83 (no result: T cruzi inh, beta cell repl) | H9c2 TAG conf 81
CCCCCCSc1ccc([C@H]2N[C@@](CC(C)C)(C(=O)OC)[C@H]3C(=O)N(C)C(=O)[C@@H]23)cc1OC	TAG inh 64 | H9c2 TAG conf 55
COC(=O)[C@]1(CC(C)C)N[C@H](c2ccc(-c3cccc(Cl)c3)cc2)[C@@H]2C(=O)N(C)C(=O)[C@@H]21	TAG inh 61 | H9c2 TAG conf inactive
Cc1nn(-c2ccc([N+](=O)[O-])cc2)c2c1C(c1ccc(OC(F)F)cc1)N1C(=N2)C(=O)Nc2ccccc21 (stereo unspecified)	TAG inh 65, T cruzi inh 91 | H9c2 TAG conf 69
CCOC(=O)C(CC)Sc1nnc2cc(C)c3ccccc3n12 (stereo unspecified)	none (no result: TAG inh)
O=c1cc(-c2ccccc2)[nH]c2ccccc12	TAG inh 66 | H9c2 TAG conf 49
CCCCOc1ccc(NC(=O)C(=O)NCCC2=CCCCC2)cc1	TAG inh 64 | H9c2 TAG conf inactive
Cc1cccc2c(C(=O)N3CCN(c4ccccc4)CC3)cc(-c3ccncc3)nc12	TAG inh 60 | H9c2 TAG conf 77
COc1cc(OC)c2c(-c3ccccc3)cc(=O)oc2c1C(CCN1CCN(c2ccccc2)CC1)c1ccc(N(C)C)cc1 (stereo unspecified)	TAG inh 54 | H9c2 TAG conf 63
COc1ccc(C(=O)NCCNc2nc3c(C)cccc3cc2C#N)cc1	none
